Key:
Assay type in all cases: functional, cell-based
[1] = tested on: MCF7; assay: Cytotoxicity against human MCF7 cells after 48 hrs by MTS assay; conditions: MCF7, 48 h
Method in brief: (§1)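 Cells kept in RPMI 1640 with 10% FBS and 100 U/mL penicillin/streptomycin, 37 °C, 5% CO2. Seeded at 5 × 10^3/well with test samples at various concentrations for 48 h. MTS (5 mg/mL in PBS) added, 4 h more. Medium partly replaced by 20% SDS overnight to dissolve formazan. Absorbance read at 570 nm. IC50 calculated by Reed and Muench method. Cisplatin served as positive control.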

[2] = tested on: SW480; assay: Cytotoxicity against human SW480 cells after 48 hrs by MTS assay; conditions: SW480, 48 h; method in brief: as §1
[3] = Cytotoxicity against human ECA109 cells after 48 hrs by MTT assay; conditions: ECa-109, 48 h
Method in brief: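 Cells grown in RPMI 1640 with 10% FBS and 100 U/mL penicillin/streptomycin, humidified 5% CO2, 37 °C. Plated 5 × 10^3/well, exposed to test samples at various concentrations for 48 h. MTT then added in place of MTS, 4 h further. Formazan dissolved overnight in 20% SDS, A570 measured. IC50 by Reed and Muench method. Tanespimycin (17AAG) was the positive control.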

[4] = tested on: HL-60; assay: Cytotoxicity against human HL60 cells after 48 hrs by MTS assay; conditions: HL-60, 48 h; method in brief: as §1
[5] = tested on: A549; assay: Cytotoxicity against human A549 cells after 48 hrs by MTS assay; conditions: A549, 48 h; method in brief: as §1
[6] = tested on: SMMC-7721; assay: Cytotoxicity against human SMMC7721 cells after 48 hrs by MTS assay; conditions: SMMC-7721, 48 h; method in brief: as §1

SMILES	IC50 [1] [µM]	IC50 [2] [µM]	IC50 [3] [µM]	IC50 [4] [µM]	IC50 [5] [µM]	IC50 [6] [µM]
COc1ccc2cc1Oc1ccc(cc1)C[C@H]1c3cc(c(OC)cc3CCN1C)Oc1c(O)c(OC)cc3c1[C@H](C2)N(C)CC3 [FANGCHINOLINE]	5	> 10	> 10	> 10	> 10	> 10
C=CCNC1=C2C[C@@H](C)C[C@H](OC)[C@H](O)[C@@H](C)/C=C(\C)[C@H](OC(N)=O)[C@@H](OC)/C=C\C=C(/C)C(=O)NC(=CC1=O)C2=O [TANESPIMYCIN]	–	–	1.1	–	–	–
COc1ccc2cc1Oc1ccc(cc1)C[C@H]1c3c(cc(OC)c(O)c3Oc3cc4c(cc3OC)CCN(C)[C@@H]4C2)CCN1C [HOMOAROMOLINE]	9.5	> 10	> 10	> 10	> 10	> 10
COc1ccc2cc1Oc1ccc(cc1)C[C@H]1c3c(cc4c(c3Oc3cc5c(cc3OC)CCN(C)[C@@H]5C2)OCO4)CCN1C [CEPHARANTHINE]	2.9	4.7	> 10	9.2	5	9.9
COc1ccc2cc1Oc1ccc(cc1)C[C@H]1c3c(cc4c(c3Oc3cc5c(cc3OC)CCN=C5C2)OCO4)CC[N@@+]1(C)[O-]	> 10	> 10	10	> 10	> 10	> 10
COc1ccc2cc1Oc1ccc(cc1)C[C@H]1c3c(cc4c(c3Oc3cc5c(cc3OC)CCN[C@@H]5C2)OCO4)CCN1C	2.3	3.7	3.2	2.8	3.7	4.8

— ChEMBL document CHEMBL2375340, “Cytotoxic bisbenzylisoquinoline alkaloids from Stephania epigaea” (J Nat Prod, 2013)
